Measured values pooled from the literature.
Lines come from different studies, so protocols differ. pKi: −log10 of the molar value.
MMP13: Collagenase 3 (MMP13, Homo sapiens, UniProt P45452)
ADORA2B: Adenosine receptor A2b (ADORA2B, Homo sapiens, UniProt P29275)
HTR4: 5-hydroxytryptamine receptor 4 (HTR4, Homo sapiens, UniProt Q13639)

For `OC[C@@]12C[C@@H]1[C@@H](n1cnc3c(NC(C4CCCC4)C4CCCC4)nc(Cl)cc31)[C@H](O)[C@@H]2O`, the pKi was 5.33 (Beta-3 adrenergic receptor (ADRB3, Homo sapiens, UniProt P13945); cell-free assay; radioligand).
For `COC(=O)c1ccc(CSc2nc3c(c(=O)[nH]2)CCC3)cc1`, the pKi was 5.82 (MMP13; enzyme activity; inhibitor).
For `C=CCN1CCCn2c1nc1c2c(=O)n(C)c(=O)n1C`, the pKi was < 5.00 (ADORA2B; ligand displacement; radioligand; cell membranes).
For `CCCCN1CCC(COC(=O)c2ccc(N)c(OCF)c2)CC1`, the pKi was 9.10 (HTR4; ligand displacement; radioligand).
The pKi of `CC(C)N1CCCn2c1nc1c2c(=O)n(C)c(=O)n1C` is reported as < 5.00 (ADORA2B; ligand displacement; radioligand; cell membranes).
For `N=C(N)N1CCC[C@H]1c1nc(-c2ccc(CCC3CCCCC3)c(C(F)(F)F)c2)no1`, the pKi was 6.96 (Sphingosine kinase 2 (Sphk2, Mus musculus, UniProt Q9JIA7); enzyme activity; inhibitor).
With `CCCCCCCCCCCCCC#CC(=O)O` the pKi was 5.32 (Fatty acid synthase (Plasmodium falciparum, UniProt Q965D7); enzyme activity; inhibitor).
With `CCCCn1c(=O)c2[nH]c(C34CC5CC(CC3C5)C4)nc2n(CCCO)c1=O` the pKi was 7.31 (ADORA2B; ligand displacement; radioligand; cell membranes).
`COc1ccc(CCCn2ncc3c2nc(N)n2nc(-c4ccco4)nc32)cc1` gave a pKi of 6.12 (Adenosine receptor A1 (Mus musculus, UniProt Q60612); ligand displacement; radioligand; cell membranes).
`Nc1ncnc2c1ncn2[C@@H]1O[C@H](COP(=O)(O)OP(=O)(O)O)[C@@H](O)[C@H]1O` gave a pKi of ~5.70 (nod (Drosophila melanogaster, UniProt P18105); enzyme activity; inhibitor).
`C[C@]12CCC(=O)C=C1CC[C@@H]1[C@@H]2[C@@H](O)C[C@@]2(C)[C@H]1CC[C@]2(O)C(=O)CO` has a pKi of 5.36 (G-protein coupled estrogen receptor 1 (GPER1, Homo sapiens, UniProt Q99527); ligand displacement; radioligand).
`CCCCN1CCCn2c1nc1c2c(=O)n(C)c(=O)n1C` has a pKi of < 5.00 (ADORA2B; ligand displacement; radioligand; cell membranes).
`Cc1c(-c2ccccc2)oc2c(C(=O)OCCN3CCCCC3)cccc2c1=O` gave a pKi of < 5.00 (HTR4; cell-free assay; radioligand; cell membranes).
For `C[C@H]1CN(C2COC2)CCN1c1ccc(Nc2cc(-c3ccnc(N4CCn5c(cc6c5CC(C)(C)C6)C4=O)c3CO)cn(C)c2=O)nc1`, the pKi was 5.71 (Solute carrier organic anion transporter family member 1B1 (SLCO1B1, Homo sapiens, UniProt Q9Y6L6); transporter uptake; inhibitor; HEK293).
The pKi of `CCCC(C)N1CCCn2c1nc1c2c(=O)n(C)c(=O)n1C` (stereo not shown) is reported as < 5.00 (ADORA2B; ligand displacement; radioligand; cell membranes).
For `Oc1nc(SCc2ccc(Cl)cc2)nc2c1CCC2`, the pKi was 5.48 (MMP13; enzyme activity; inhibitor).
